Read-outs that look alike come from different tables or passages of the source.
Assays:
[1] = format: in vivo, human; settings: for AUCinf of metabolite, GM / AUCinf of metabolite, mean (SD) / AUClast of metabolite, GM / AUClast of metabolite, mean (SD) / Cmax of metabolite, GM / Cmax of metabolite, mean (SD) / Metabolite ratio of AUCinf, GM / Metabolite ratio of AUCinf, mean (SD) / Metabolite ratio of AUClast, GM / Metabolite ratio of AUClast, mean (SD) / Tmax of metabolite, median (range) / t½ of metabolite, GM / t½ of metabolite, mean (SD): after capmatinib single oral dose 200 mg
Procedure, shortened: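 Adults aged 18–75 with hepatic impairment (Child–Pugh A/B/C, also reclassified by NCI Organ Dysfunction Working Group criteria) or normal function, matched on age, weight and sex. Overnight fast (≥10 h), single oral 200 mg (2 × 100 mg tablets), fasting ≥4 h post-dose. Plasma sampled predose to 72 h; parent and metabolite measured by validated LC-MS/MS (LLOQ ~1.00 ng/mL). Noncompartmental analysis; GM ratios vs normal with 90% CIs.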

[2] = multiple dosing of capmatinib; cited from earlier work
[3] = mild (n = 6), listed as M16 (CMN288)
[4] = moderate (n = 8), listed as M16 (CMN288)
[5] = normal (n = 9), listed as M16 (CMN288)
[6] = severe (n = 6), listed as M16 (CMN288)

CNC(=O)c1ccc(-c2nn3c(Cc4ccc5ncccc5c4)cnc3[nH]c2=O)cc1F [CMN288]
AUCinf of metabolite, GM ([1]; mild (n = 6)): 2.19 µg·h/mL
AUCinf of metabolite, mean (SD) ([1]; mild (n = 6)): 2300 (691) ng × h/mL
AUClast of metabolite, GM ([1]; mild (n = 6)): 2.15 µg·h/mL
AUClast of metabolite, mean (SD) ([1]; mild (n = 6)): 2250 (677) ng × h/mL
Cmax of metabolite, GM ([1]; mild (n = 6)): 0.423 µg/mL
Cmax of metabolite, mean (SD) ([1]; mild (n = 6)): 492 (272) ng/mL
Metabolite ratio of AUCinf, GM ([1]; mild (n = 6)): 0.440 (23.8) fold
Metabolite ratio of AUCinf, mean (SD) ([1]; mild (n = 6)): 0.450 (0.0988) fold
Metabolite ratio of AUClast, GM ([1]; mild (n = 6)): 0.437 (24.1) fold
Metabolite ratio of AUClast, mean (SD) ([1]; mild (n = 6)): 0.447 (0.100) fold
Tmax of metabolite, median (range) ([1]; mild (n = 6)): 1.00 (1.00–2.00) h
t½ of metabolite, GM ([1]; mild (n = 6)): 6.84 h
t½ of metabolite, mean (SD) ([1]; mild (n = 6)): 7.86 (5.49) h
Metabolite ratio of AUCinf, GM [1, 3]: 0.440 fold
Metabolite ratio of AUClast, GM [1, 3]: 0.437 fold
AUCinf of metabolite, GM ([1]; moderate (n = 8)): 3.4 µg·h/mL
AUCinf of metabolite, mean (SD) ([1]; moderate (n = 8)): 3850 (2490) ng × h/mL
AUClast of metabolite, GM ([1]; moderate (n = 8)): 3.37 µg·h/mL
AUClast of metabolite, mean (SD) ([1]; moderate (n = 8)): 3830 (2490) ng × h/mL
Cmax of metabolite, GM ([1]; moderate (n = 8)): 0.587 µg/mL
Cmax of metabolite, mean (SD) ([1]; moderate (n = 8)): 738 (645) ng/mL
Metabolite ratio of AUCinf, GM ([1]; moderate (n = 8)): 0.573 (67.7) fold
Metabolite ratio of AUCinf, mean (SD) ([1]; moderate (n = 8)): 0.680 (0.443) fold
Metabolite ratio of AUClast, GM ([1]; moderate (n = 8)): 0.573 (68.0) fold
Metabolite ratio of AUClast, mean (SD) ([1]; moderate (n = 8)): 0.680 (0.445) fold
Tmax of metabolite, median (range) ([1]; moderate (n = 8)): 1.00 (1.00–3.00) h
t½ of metabolite, GM ([1]; moderate (n = 8)): 6.42 h
t½ of metabolite, mean (SD) ([1]; moderate (n = 8)): 7.32 (5.16) h
Metabolite ratio of AUCinf, GM [1, 4]: 0.573 fold
Metabolite ratio of AUClast, GM [1, 4]: 0.573 fold
AUCinf of metabolite, GM ([1]; normal (n = 9)): 4.56 µg·h/mL
AUCinf of metabolite, mean (SD) ([1]; normal (n = 9)): 4820 (1880) ng × h/mL
AUClast of metabolite, GM ([1]; normal (n = 9)): 4.52 µg·h/mL
AUClast of metabolite, mean (SD) ([1]; normal (n = 9)): 4780 (1880) ng × h/mL
Cmax of metabolite, GM ([1]; normal (n = 9)): 1.01 µg/mL
Cmax of metabolite, mean (SD) ([1]; normal (n = 9)): 1050 (328) ng/mL
Metabolite ratio of AUCinf, GM ([1]; normal (n = 9)): 0.704 (24.1) fold
Metabolite ratio of AUCinf, mean (SD) ([1]; normal (n = 9)): 0.722 (0.181) fold
Metabolite ratio of AUClast, GM ([1]; normal (n = 9)): 0.702 (24.0) fold
Metabolite ratio of AUClast, mean (SD) ([1]; normal (n = 9)): 0.720 (0.180) fold
Tmax of metabolite, median (range) ([1]; normal (n = 9)): 1.50 (1.00–2.00) h
t½ of metabolite, GM ([1]; normal (n = 9)): 9.96 h
t½ of metabolite, mean (SD) ([1]; normal (n = 9)): 11.4 (6.92) h
Metabolite ratio of AUCinf, GM [1, 5]: 0.704 fold
Metabolite ratio of AUClast, GM [1, 5]: 0.702 fold
AUCinf of metabolite, GM ([1]; severe (n = 6)): 2.13 µg·h/mL
AUCinf of metabolite, mean (SD) ([1]; severe (n = 6)): 2350 (1200) ng × h/mL
AUClast of metabolite, GM ([1]; severe (n = 6)): 2.11 µg·h/mL
AUClast of metabolite, mean (SD) ([1]; severe (n = 6)): 2330 (1210) ng × h/mL
Cmax of metabolite, GM ([1]; severe (n = 6)): 0.262 µg/mL
Cmax of metabolite, mean (SD) ([1]; severe (n = 6)): 287 (130) ng/mL
Metabolite ratio of AUCinf, GM ([1]; severe (n = 6)): 0.266 (32.2) fold
Metabolite ratio of AUCinf, mean (SD) ([1]; severe (n = 6)): 0.276 (0.0802) fold
Metabolite ratio of AUClast, GM ([1]; severe (n = 6)): 0.264 (32.2) fold
Metabolite ratio of AUClast, mean (SD) ([1]; severe (n = 6)): 0.274 (0.0795) fold
Tmax of metabolite, median (range) ([1]; severe (n = 6)): 3.00 (1.50–6.00) h
t½ of metabolite, GM ([1]; severe (n = 6)): 5.87 h
t½ of metabolite, mean (SD) ([1]; severe (n = 6)): 5.93 (0.907) h
Metabolite ratio of AUCinf, GM [1, 6]: 0.266 fold
Metabolite ratio of AUClast, GM [1, 6]: 0.264 fold
decrease in metabolite GM AUCinf vs. normal group ([1]; mild group): 52.0%
decrease in metabolite GM AUClast vs. normal group ([1]; mild group): 52.4%
decrease in metabolite GM Cmax vs. normal group ([1]; mild group): 58.1%
decrease in metabolite GM t1/2 vs. normal group ([1]; mild group): 31.3%
decrease in metabolite GM AUCinf vs. normal group ([1]; moderate group): 25.4%
decrease in metabolite GM AUClast vs. normal group ([1]; moderate group): 25.4%
decrease in metabolite GM Cmax vs. normal group ([1]; moderate group): 41.9%
decrease in metabolite GM t1/2 vs. normal group ([1]; moderate group): 35.5%
decrease in metabolite GM AUCinf vs. normal group ([1]; severe group): 53.3%
decrease in metabolite GM AUClast vs. normal group ([1]; severe group): 53.3%
decrease in metabolite GM Cmax vs. normal group ([1]; severe group): 74.1%
decrease in metabolite GM t1/2 vs. normal group ([1]; severe group): 41.1%
decrease in metabolite GM AUCinf and AUClast vs. normal hepatic function ([1]; the 3 hepatic impairment groups): 25–53%
accumulation of metabolite after multiple dosing [2]: does not accumulate

Reference: PMC9291822 (British Journal of Clinical Pharmacology, 2021)
